Data reported in ChEMBL document CHEMBL2086251, “Arylazolyl(azinyl)thioacetanilides. Part 10: design, synthesis and biological evaluation of novel substituted imidazopyridinylthioacetanilides as potent HIV-1 inhibitors” (Bioorg Med Chem, 2012).
pEC50: −log10 of the molar value.

What was measured:
[1] = tested on: Human immunodeficiency virus 1; assay: Antiviral activity against HIV-1 RES056 harboring RT K103N/Y181C mutant gene infected human MT4 cells assessed as inhibition in viral syncytium formation by MTT assay; type: functional, organism-based; details: Human immunodeficiency virus 1, RES056, MT4
Procedure, shortened: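 MT-4 cells infected with double-mutant RT (K103N/Y181C) HIV-1 RES056; compounds added as serial fivefold dilutions in triplicate wells with mock-infected parallels. Cells at 6 × 10⁵ cells/mL. Viability read by MTT after five days at 540 and 690 nm, median OD of three wells. EC50 is the concentration inhibiting virus-induced syncytium formation by 50%.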

[2] = tested on: Human immunodeficiency virus 1; assay: Antiviral activity against HIV-1 3B infected human MT4 cells assessed as inhibition in viral syncytium formation by MTT assay; type: functional, organism-based; details: Human immunodeficiency virus 1, 3B
Procedure, shortened: (§1)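 MT-4 cells (6 × 10⁵ cells/mL) infected with HIV-1 IIIB or HIV-2 ROD stock at 100–300 CCID50, with serial fivefold compound dilutions in triplicate wells. After 5 days, viability was read by MTT reduction at 540 and 690 nm, using the median OD of three wells. EC50 is the concentration giving 50% inhibition of virus-induced syncytium formation.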

[3] = tested on: Human immunodeficiency virus 2; assay: Antiviral activity against HIV-2 ROD infected human MT4 cells assessed as inhibition in viral syncytium formation by MTT assay; type: functional, organism-based; details: Human immunodeficiency virus 2, ISOLATE ROD; procedure, shortened: as §1
[4] = Cytotoxicity against mock-infected human MT4 cells by MTT assay; type: cell-based
Procedure, shortened: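 Mock-infected MT-4 cells (6 × 10⁵ cells/mL) were run in parallel with the infected wells, with serial fivefold compound dilutions in triplicate. After 5 days, viability was read by MTT at 540 and 690 nm, using the median OD of three wells. CC50 is the concentration that reduces OD540 of mock-infected controls by 50%.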

[5] = Selectivity index, ratio of CC50 for human MT4 cells to EC50 for HIV-1 3B; type: toxicity, cell-based; details: read-out: Ratio CC50/EC50
Procedure, shortened: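 SI is the ratio CC50/EC50, both taken from parallel 5-day MTT assays in MT-4 cells. CC50 comes from mock-infected cells and EC50 from HIV-1 IIIB-infected cells.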

SMILES	pEC50 [1]	pEC50 [2]	pEC50 [3]	CC50 [4] [µM]	selectivity ratio [5]
Cc1cc(C)c(-n2c(SCC(=O)Nc3cccnc3Cl)nc3cnccc32)c(C)c1	< 4.66	5.77	< 4.66	22	12
Cc1cc(C)c(-n2c(SCC(=O)Nc3ccccc3)nc3cccnc32)c(C)c1		< 4.59	< 4.59	26	< 1
Cc1cc(C)c(-n2c(SCC(=O)Nc3ccccc3Cl)nc3cccnc32)c(C)c1		< 5.41	< 5.41	3.9	< 1
Cc1cc(C)c(-n2c(SCC(=O)Nc3ccccc3F)nc3cccnc32)c(C)c1		< 5.43	< 5.43	3.7	< 1
Cc1cc(C)c(-n2c(SCC(=O)Nc3ccccc3Br)nc3cccnc32)c(C)c1		< 5.25	< 5.25	5.6	< 1
Cc1cc(C)c(-n2c(SCC(=O)Nc3ccc(C)cc3Br)nc3cccnc32)c(C)c1		< 6.00	< 6.00	0.99	< 1
Cc1cc(C)c(-n2c(SCC(=O)Nc3ccc(C)cc3[N+](=O)[O-])nc3cccnc32)c(C)c1		< 3.84	< 3.84	144	< 1
Cc1cc(C)c(-n2c(SCC(=O)Nc3ccccc3[N+](=O)[O-])nc3cccnc32)c(C)c1	< 4.41	≤ 5.17	< 4.41	39	≤ 6
CC(=O)c1ccc(NC(=O)CSc2nc3cccnc3n2-c2c(C)cc(C)cc2C)c(Br)c1	< 4.34	5.44	< 4.34	46	13
Cc1cc(C)c(-n2c(SCC(=O)Nc3cccnc3Cl)nc3cccnc32)c(C)c1		< 5.22	< 5.22	6	< 1
Cc1cc(C)c(-n2c(SCC(=O)Nc3ccc(Cl)cc3Cl)nc3cccnc32)c(C)c1		< 5.52	< 5.52	3.9	< 1
Cc1cc(C)c(-n2c(SCC(=O)Nc3ccccc3C)nc3cccnc32)c(C)c1		< 4.82	< 4.82	15	< 1
COC(=O)c1ccc(NC(=O)CSc2nc3cccnc3n2-c2c(C)cc(C)cc2C)c(Br)c1	< 4.10	5.05	< 4.10	80	9
CCOC(=O)c1ccc(NC(=O)CSc2nc3cccnc3n2-c2c(C)cc(C)cc2C)c(Br)c1	< 3.93	5.00	< 3.93	117	12
Cc1cc(C)c(-n2c(SCC(=O)Nc3ccc([N+](=O)[O-])cc3Cl)nc3cccnc32)c(C)c1		< 4.60	< 4.60	25	< 1
Cc1cc(C)c(-n2c(SCC(=O)Nc3ncc(C)cc3Br)nc3cccnc32)c(C)c1		< 3.99	< 3.99	102	< 1
Cc1cc(C)c(-n2c(SCC(=O)Nc3ccc(S(N)(=O)=O)cc3Br)nc3cccnc32)c(C)c1	< 4.66	6.12	< 4.66	22	30
Cc1cc(C)c(-n2c(SCC(=O)Nc3ccccc3)nc3cnccc32)c(C)c1		< 4.77	< 4.77	17	< 1
Cc1cc(C)c(-n2c(SCC(=O)Nc3ccccc3Cl)nc3cnccc32)c(C)c1		< 4.72	< 4.72	19	< 1
